According to ChEMBL document CHEMBL1156446, “c-Src protein kinase inhibitors block assembly and maturation of dengue virus” (Proc Natl Acad Sci U S A, 2007):
pEC50, pIC50: −log10 of the molar value. Active and inactive are the calls of the source. No cut-off for these calls is given here.

Assays:
[1] = system: Dengue virus; experiment: Antiviral activity against Dengue virus infected in african green monkey Vero cells administered after viral challenge after 3 days by viral plaque assay; assay type: functional, organism-based
In short: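 Cells were seeded at 1 × 10^4 per well and infected with DENV at moi 1. Protein kinase inhibitors were then added at two noncytotoxic concentrations, set beforehand by MTT assay in Vero cells. After 3 days, infectious yield in the supernatant was titrated by plaque assay. Activity was called at ≥five-fold (0.7 log) titer decrease.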

[2] = system: dengue virus type 2; experiment: Antiviral activity against Dengue virus 2 NGC infected in african green monkey Vero cells after 3 days by immunofluorescence assay; assay type: functional, organism-based; settings: 72 h
In short: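 DENV2 NGC was adsorbed to Vero monolayers at moi 1 for 60 min at 37°C with 5% CO2, then washed with PBS. Inhibitor was added at 0.02–10 μM final in 0.25% DMSO and incubated for 3 days. Cells were fixed and stained with anti-E mAb, FITC secondary and DAPI. Infected cells were counted in four automated-microscope fields per well and compared with DMSO-treated infected wells. IC50 came from nonlinear regression.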

[3] = system: dengue virus type 2; experiment: Antiviral activity against Dengue virus 2 infected in human Huh7 cells; assay type: functional, organism-based; settings: Huh-7
In short: (§1)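 Vero, Huh-7 or C6/36 cells were infected with DENV2 at moi 1. Inhibitor was then added at noncytotoxic concentrations of 50 nM–5 μM for three days. Virus titer in the culture supernatant was measured by plaque assay.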

[4] = system: Dengue virus; experiment: Inhibition of viral spread in Dengue virus-infected african green monkey Vero cells assessed as accumulation of viral envelope protein within perinuclear region at 2.5 uM after 5 days by immunofluorescence assay relative to control; assay type: functional, organism-based
In short: (§2)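 Vero, Huh-7 or C6/36 cells were infected with DENV2 at moi 1 and then treated with 2.5 μM inhibitor or DMSO. Cells were fixed at days 4, 5 and 6 postinfection and stained for envelope protein by immunofluorescence. Envelope localization, including perinuclear accumulation, and infection of surrounding cells were compared with the DMSO control.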

[5] = system: Dengue virus; experiment: Inhibition of viral spread in Dengue virus-infected african green monkey Vero cells assessed as accumulation of viral envelope protein within perinuclear region at 2.5 uM after 4 days by immunofluorescence assay relative to control; assay type: functional, organism-based; in short: as §2
[6] = system: Dengue virus; experiment: Inhibition of viral spread in Dengue virus-infected asian tiger mosquito C6/36 cells assessed as accumulation of viral envelope protein within perinuclear region at 2.5 uM after 6 days by immunofluorescence assay relative to control; assay type: functional, organism-based; in short: as §2
[7] = system: Dengue virus; experiment: Inhibition of viral spread in Dengue virus-infected asian tiger mosquito C6/36 cells assessed as accumulation of viral envelope protein within perinuclear region at 2.5 uM after 5 days by immunofluorescence assay relative to control; assay type: functional, organism-based; in short: as §2
[8] = system: Dengue virus; experiment: Inhibition of viral spread in Dengue virus-infected african green monkey Vero cells assessed as accumulation of viral envelope protein within perinuclear region at 2.5 uM after 6 days by immunofluorescence assay relative to control; assay type: functional, organism-based; in short: as §2
[9] = system: Dengue virus; experiment: Inhibition of viral spread in Dengue virus-infected human Huh7 cells assessed as accumulation of viral envelope protein within perinuclear region at 2.5 uM after 6 days by immunofluorescence assay relative to control; assay type: functional, organism-based; settings: Huh-7; in short: as §2
[10] = system: Dengue virus; experiment: Inhibition of viral spread in Dengue virus-infected human Huh7 cells assessed as accumulation of viral envelope protein within perinuclear region at 2.5 uM after 4 days by immunofluorescence assay relative to control; assay type: functional, organism-based; settings: Huh-7; in short: as §2
[11] = system: dengue virus type 2; experiment: Antiviral activity against Dengue virus 2 infected in african green monkey Vero cells; assay type: functional, organism-based; in short: as §1
[12] = system: dengue virus type 2; experiment: Antiviral activity against Dengue virus 2 infected in asian tiger mosquito C6/36 cells; assay type: functional, organism-based; in short: as §1
[13] = system: Dengue virus; experiment: Inhibition of viral spread in Dengue virus-infected human Huh7 cells assessed as accumulation of viral envelope protein within perinuclear region at 2.5 uM after 5 days by immunofluorescence assay relative to control; assay type: functional, organism-based; settings: Huh-7; in short: as §2
[14] = system: Dengue virus; experiment: Inhibition of viral spread in Dengue virus-infected asian tiger mosquito C6/36 cells assessed as accumulation of viral envelope protein within perinuclear region at 2.5 uM after 4 days by immunofluorescence assay relative to control; assay type: functional, organism-based; in short: as §2
[15] = system: Dengue virus; experiment: Antiviral activity against Dengue virus infected in african green monkey Vero cells administered before viral challenge after 3 days by viral plaque assay; assay type: functional, organism-based
In short: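 Monolayers seeded at 1 × 10^4 cells per well were pretreated for 180 min at 37°C with inhibitor at two noncytotoxic concentrations. They were then inoculated with DENV at moi 1 for 60 min at 37°C. Supernatant harvested 3 days postinfection was titrated by plaque assay. Activity was called at ≥five-fold (0.7 log) titer decrease.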

[16] = system: dengue virus type 2; experiment: Inhibition of Dengue virus 2 assembly in african green monkey Vero cells assessed as virus-induced membrane structures at 2.5 uM after 4 days postinfection by electron microscopy; assay type: functional, organism-based
In short: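 DENV2-infected Vero cells were treated with 2.5 μM inhibitor, with DMSO-treated infected cells and DMSO-treated mock-infected cells as controls. At 4 days postinfection, cells were fixed in 2.5% glutaraldehyde plus 2.0% paraformaldehyde at 4°C for 24 h. Samples were embedded, sectioned and examined by transmission electron microscopy for virus particles and virus-induced membranes.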

[17] = system: dengue virus type 4; experiment: Antiviral activity against Dengue virus 4 H241 infected in african green monkey Vero cells; assay type: functional, organism-based
[18] = system: dengue virus type 1; experiment: Antiviral activity against Dengue virus 1 Hawaii infected in african green monkey Vero cells; assay type: functional, organism-based
[19] = Inhibition of p38 MAPK
[20] = system: Poliovirus 1; experiment: Antiviral activity against Poliovirus 1 infected in african green monkey Vero cells; assay type: functional, organism-based
[21] = Inhibition of PDGFR
[22] = system: Modoc virus; experiment: Antiviral activity against Modoc virus M544 infected in african green monkey Vero cells; assay type: functional, organism-based
[23] = system: dengue virus type 3; experiment: Antiviral activity against Dengue virus 3 H87 infected in african green monkey Vero cells; assay type: functional, organism-based

For `N#C/C(=C\c1ccc(O)c(O)c1)C(N)=O`, the Activity [1] was “Active”.

Compound `COc1c(C)c2c(c(O)c1C/C=C(\C)CCC(=O)O)C(=O)OC2` [MYCOPHENOLIC ACID] has a pEC50 [2] of 5.24.

For `O=C(O)c1cc(N(Cc2ccccc2O)Cc2cc(O)ccc2O)ccc1O`, the Activity [1] was “Active”.

In the case of `CN1CCN(CCOc2cc(OC3CCOCC3)c3c(Nc4c(Cl)ccc5c4OCO5)ncnc3c2)CC1`, the Activity [3] was “Dose-dependent effect”, the Activity [4] was “Active” and the Activity [5] was “Active”. The Activity [6] was “Active”, the Activity [7] was “Active” and the Activity [1] was “Active”. For the same compound, the Activity [8] was “Active”, the Activity [9] was “Active” and the Activity [10] was “Active”. The Activity [11] was “Dose-dependent effect”, the Activity [12] was “Dose-dependent effect” and the Activity [13] was “Active”. For the same compound, the Activity [14] was “Active”.

For `Cc1ccc(Nc2nccc(-c3ccccc3)n2)cc1F`, the Activity [15] was “Active”.

In the case of `COc1cc2ncnc(Nc3ccc(Oc4ccccc4)cc3)c2cc1OC`, the Activity [15] was “Active” and the Activity [1] was “Active”.

With `CNc1ncc2c(n1)N(C)C(=O)N(c1cc(NC(=O)c3cc(-n4cnc(C)c4)cc(C(F)(F)F)c3)ccc1C)C2` the Activity [15] was “Active” and the Activity [1] was “Active”.

In the case of `O=S(=O)(c1cccc2c(I)cccc12)N1CCCNCC1`, the Activity [1] was “Active”.

With `Brc1c(Br)c(Br)c2[nH]nnc2c1Br` the Activity [15] was “Active” and the Activity [1] was “Active”.

With `O=C(O)c1cc(NCc2cc(O)ccc2O)ccc1O` the Activity [1] was “Active”.

In the case of `Cn1cc(/C=C2\C(=O)Nc3ccc(S(N)(=O)=O)cc32)c2ccccc21`, the Activity [15] was “Active” and the Activity [1] was “Active”.

For `COc1cc2ncnc(Nc3cccc(Br)c3)c2cc1OC`, the Activity [1] was “Active”.

With `CC(C)(C)c1nc2c3ccc(F)cc3c3c(=O)[nH]ccc3c2[nH]1` the Activity [15] was “Active”.

With `O=C1Cc2c([nH]c3ccc(Br)cc23)-c2ccccc2N1` the Activity [1] was “Active”.

With `Cc1ccc(NC(=O)c2ccc(CN3CCN(C)CC3)cc2)cc1Nc1nccc(-c2cccnc2)n1` the Activity [15] was “Active”.

In the case of `Cc1nc(Nc2ncc(C(=O)Nc3c(C)cccc3Cl)s2)cc(N2CCN(CCO)CC2)n1` [DASATINIB], the Activity [3] was “Dose-dependent effect”, the Activity [16] was “Active” and the Activity [4] was “Active”. For the same compound, the Activity [5] was “Active”, the Activity [6] was “Active” and the Activity [17] was “Dose-dependent effect”. The Activity [18] was “Dose-dependent effect”, the pIC50 [19] was 7.00 and the Activity [20] was “inactive”. For the same compound, the Activity [7] was “Active”, the Activity [1] was “Active” and the pIC50 [21] was 7.55. The Activity [8] was “Active”, the Activity [9] was “Active” and the Activity [10] was “Active”. For the same compound, the Activity [11] was “Dose-dependent effect”, the Activity [12] was “Dose-dependent effect” and the Activity [13] was “Active”. The Activity [22] was “Dose-dependent effect”, the Activity [14] was “Active” and the Activity [23] was “Dose-dependent effect”.

In the case of `NC(=O)c1cccc(-c2cc(Nc3ccc(OC(F)(F)F)cc3)ncn2)c1`, the Activity [15] was “Active” and the Activity [1] was “Active”.

For `CCN(CC)CCNC(=O)c1c(C)[nH]c(/C=C2\C(=O)Nc3ccc(Cl)cc32)c1C`, the Activity [1] was “Active”.
